Among the data in ChEMBL document CHEMBL2424625, “Synthesis and structure-activity relationships of novel indazolyl glucocorticoid receptor partial agonists” (Bioorg Med Chem Lett, 2013) are Efficacy, Ki and EC50 values, retold here.

Assay [1] concerns the target T1, Glucocorticoid receptor (Homo sapiens) (UniProt P04150).
T1 sequence (whole entry): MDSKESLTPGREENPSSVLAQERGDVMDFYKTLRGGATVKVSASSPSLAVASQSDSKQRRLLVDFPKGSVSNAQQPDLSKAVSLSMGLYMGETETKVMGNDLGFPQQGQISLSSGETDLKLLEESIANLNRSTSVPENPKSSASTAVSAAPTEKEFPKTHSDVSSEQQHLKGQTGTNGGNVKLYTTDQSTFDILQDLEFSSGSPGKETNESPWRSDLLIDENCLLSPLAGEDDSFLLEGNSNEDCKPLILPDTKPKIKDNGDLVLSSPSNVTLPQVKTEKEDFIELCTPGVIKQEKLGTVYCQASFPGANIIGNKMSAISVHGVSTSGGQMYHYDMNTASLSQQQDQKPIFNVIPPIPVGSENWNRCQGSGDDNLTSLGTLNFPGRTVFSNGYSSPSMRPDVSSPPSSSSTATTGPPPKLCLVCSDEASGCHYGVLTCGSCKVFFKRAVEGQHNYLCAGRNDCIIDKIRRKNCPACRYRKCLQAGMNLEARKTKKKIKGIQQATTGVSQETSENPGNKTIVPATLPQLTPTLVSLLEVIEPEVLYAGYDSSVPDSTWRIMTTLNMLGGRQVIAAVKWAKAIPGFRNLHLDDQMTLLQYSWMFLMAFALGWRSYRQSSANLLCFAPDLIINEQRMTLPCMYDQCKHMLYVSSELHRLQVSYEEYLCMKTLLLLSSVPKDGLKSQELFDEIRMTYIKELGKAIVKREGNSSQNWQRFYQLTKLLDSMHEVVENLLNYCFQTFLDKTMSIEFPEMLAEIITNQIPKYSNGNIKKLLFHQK
Put plainly: Transrepression activity at glucocorticoid receptor in human A549 cells assessed as inhibition of PMA-stimulated AP1 response element by luciferase reporter gene assay relative to dexamethasone. Type of assay: cell-based. A digest of the protocol: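 Transrepression of AP-1 was run in A549 lung epithelial cells. […] Values are means of two or more experiments in triplicate.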

A further assay concerns the target T2, Androgen receptor (Homo sapiens, UniProt P10275).
T2 sequence (P10275 whole entry): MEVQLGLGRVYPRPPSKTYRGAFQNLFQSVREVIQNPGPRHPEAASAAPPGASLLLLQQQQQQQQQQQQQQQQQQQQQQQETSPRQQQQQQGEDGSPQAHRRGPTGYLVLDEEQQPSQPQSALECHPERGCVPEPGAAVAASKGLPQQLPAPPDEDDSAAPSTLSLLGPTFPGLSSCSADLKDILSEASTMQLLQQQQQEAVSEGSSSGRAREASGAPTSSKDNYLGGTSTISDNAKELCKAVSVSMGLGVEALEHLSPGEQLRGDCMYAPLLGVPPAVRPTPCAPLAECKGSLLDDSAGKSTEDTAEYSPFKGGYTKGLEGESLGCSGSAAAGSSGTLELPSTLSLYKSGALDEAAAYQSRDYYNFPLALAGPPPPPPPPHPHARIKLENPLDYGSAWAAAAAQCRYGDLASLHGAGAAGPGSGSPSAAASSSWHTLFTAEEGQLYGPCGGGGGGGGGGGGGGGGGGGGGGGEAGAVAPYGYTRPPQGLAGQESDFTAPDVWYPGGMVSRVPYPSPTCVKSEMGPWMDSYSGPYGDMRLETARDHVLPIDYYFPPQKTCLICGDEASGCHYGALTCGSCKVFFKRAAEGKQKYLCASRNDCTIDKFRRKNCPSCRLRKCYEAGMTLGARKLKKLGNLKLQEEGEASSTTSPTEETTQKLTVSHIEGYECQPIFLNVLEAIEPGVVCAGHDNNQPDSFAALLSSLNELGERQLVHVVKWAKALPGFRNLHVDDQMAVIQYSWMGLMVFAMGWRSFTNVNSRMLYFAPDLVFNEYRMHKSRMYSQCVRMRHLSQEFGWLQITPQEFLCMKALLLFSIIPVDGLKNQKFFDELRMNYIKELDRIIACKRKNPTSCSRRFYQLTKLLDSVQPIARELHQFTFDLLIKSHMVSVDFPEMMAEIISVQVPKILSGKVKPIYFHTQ
Description: Binding affinity to androgen receptor (unknown origin) by fluorescence assay. The method, boiled down: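 Fluorescence polarization competition between test compound and a fluorescently labeled ligand for binding to full-length receptor or its ligand binding domain. IC50 was fit to the signal by four-parameter logistic equation. Ki = IC50/(1 + ligand concentration/Kd) (Cheng–Prusoff).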

Assay [2] addresses T1, Glucocorticoid receptor (Homo sapiens). Put plainly: Transactivation activity at glucocorticoid receptor ligand binding domain (unknown origin) expressed in human Hela cells co-expressing GAL4 DNA binding domain assessed as NP-1-stimulated GRE activation by luciferase reporter gene assay relative to dexamethasone. It counts as cell-based. The method, boiled down: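 HeLa line (NP-1) stably transfected with a GR-LBD chimera cloned into a GAL4 luciferase reporter was run in agonist mode. Direct GR-LBD activation was read as increased luciferase activity. […] Values are means of two or more experiments in triplicate.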
(A reporter such as luciferase makes a cellular process visible.)

The target of assay [3] is T3, Glucocorticoid receptor (Homo sapiens, UniProt P04150).
T3 sequence (P04150 whole entry): T1 sequence (whole entry)
Description: Binding affinity to glucocorticoid receptor (unknown origin) by fluorescence assay.

Assay [4] has as its target T1, Glucocorticoid receptor (Homo sapiens). Put plainly: Transrepression activity at glucocorticoid receptor in human A549 cells assessed as inhibition of IL1beta-stimulated NFkappaB-dependent E-selectin transcription by luciferase reporter gene assay relative to dexamethasone. Type of assay: cell-based. A digest of the protocol:
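In A549 lung epithelial cells, NFkB activity was induced with IL-1β (0.5 ng/ml). Inhibition was quantitated as decreased luciferase activity. […] Values are means of two or more experiments in triplicate.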

Assay [5] deals with T3, Glucocorticoid receptor. Put plainly: Transactivation activity at glucocorticoid receptor ligand binding domain (unknown origin) expressed in human Hela cells co-expressing GAL4 DNA binding domain assessed as NP-1-stimulated GRE activation by luciferase reporter gene assay. It counts as cell-based.
Assay [6] has as its target T3, Glucocorticoid receptor. Description: Transrepression activity at glucocorticoid receptor in human A549 cells assessed as inhibition of PMA-stimulated AP1 response element by luciferase reporter gene assay. Type of assay: cell-based.
Assay [7] concerns the target T3, Glucocorticoid receptor. Description: Transrepression activity at glucocorticoid receptor in human A549 cells assessed as inhibition of IL1beta-stimulated NFkappaB-dependent E-selectin transcription by luciferase reporter gene assay. Type of assay: cell-based.

Bounds are passed on as bounds.

Usually Ki stands for the equilibrium dissociation constant of an inhibitor or competing ligand from its target. Read a high Ki as a looser hold on the target. Broadly, the EC50 is the concentration that produces a half-maximal response. For `CC(C)(CNS(=O)(=O)CC(F)(F)F)[C@@H](c1ccccc1)c1ccc2c(cnn2-c2ccc(F)cc2)c1`, the Efficacy in assay [1] was found to be 74%; in assay [2], 24%; in assay [4] it was 86%. Moreover, the values for the Ki at Androgen receptor and on Glucocorticoid receptor [3] were more than 5000 nM and 0.64 nM, respectively. Further, the half-maximal effective concentration (EC50) on Glucocorticoid receptor [5] is 202 nM; on Glucocorticoid receptor [6] it was 20.4 nM; at Glucocorticoid receptor [7], 7.6 nM.
On to `CC(C)(CNC(=O)CC(F)(F)F)[C@@H](c1ccccc1)c1ccc2c(cnn2-c2ccc(F)cc2)c1`, for which the Efficacy in assay [1] was 91%; in assay [2] it was 65%; in assay [4] it was 90%. Besides, the values for the Ki at Androgen receptor and at Glucocorticoid receptor [3] were more than 5000 nM and 0.81 nM, respectively. Also, the half-maximal effective concentration (EC50) is 129 nM at Glucocorticoid receptor [5], 12.4 nM on Glucocorticoid receptor [6] and 6.85 nM on Glucocorticoid receptor [7].
Take `CC(C)(C)NC(=O)NCC(C)(C)[C@@H](c1ccccc1)c1ccc2c(cnn2-c2ccc(F)cc2)c1`: the Efficacy in assay [1] stood at 74%; in assay [2], 12%; in assay [4], 65%. The Ki is more than 5000 nM on Androgen receptor and 5.14 nM on Glucocorticoid receptor [3]. The EC50 on Glucocorticoid receptor [5] amounted to 429 nM; on Glucocorticoid receptor [6], 57 nM; at Glucocorticoid receptor [7], 58 nM.
